An excerpt weighted towards active compounds, which were near 3.2% of everything screened.
UBC13 polyUb: blocks human UBC13 polyubiquitin chain formation. inhibition, % at 20 µM. hit rate 0.47% among 330,000. P61088. TR-FRET; in the data active means inhibition above about 45%, passing the limit was not always enough
Apaf-1 inh: human Apaf-1 inhibition; hit rate 0.71% among 330,000; reconstituted apoptosome caspase-3 activity, DEVD-Rh110 fluorescence; O14727; AID 489030; inhibition, % at 20 µM; active means inhibition of at least 40% at 20 µM;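 further: plate controls were DMSO wells for no effect and DEVD-CHO caspase inhibitor wells for full effect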
Target sequence (O14727 whole entry, looked up): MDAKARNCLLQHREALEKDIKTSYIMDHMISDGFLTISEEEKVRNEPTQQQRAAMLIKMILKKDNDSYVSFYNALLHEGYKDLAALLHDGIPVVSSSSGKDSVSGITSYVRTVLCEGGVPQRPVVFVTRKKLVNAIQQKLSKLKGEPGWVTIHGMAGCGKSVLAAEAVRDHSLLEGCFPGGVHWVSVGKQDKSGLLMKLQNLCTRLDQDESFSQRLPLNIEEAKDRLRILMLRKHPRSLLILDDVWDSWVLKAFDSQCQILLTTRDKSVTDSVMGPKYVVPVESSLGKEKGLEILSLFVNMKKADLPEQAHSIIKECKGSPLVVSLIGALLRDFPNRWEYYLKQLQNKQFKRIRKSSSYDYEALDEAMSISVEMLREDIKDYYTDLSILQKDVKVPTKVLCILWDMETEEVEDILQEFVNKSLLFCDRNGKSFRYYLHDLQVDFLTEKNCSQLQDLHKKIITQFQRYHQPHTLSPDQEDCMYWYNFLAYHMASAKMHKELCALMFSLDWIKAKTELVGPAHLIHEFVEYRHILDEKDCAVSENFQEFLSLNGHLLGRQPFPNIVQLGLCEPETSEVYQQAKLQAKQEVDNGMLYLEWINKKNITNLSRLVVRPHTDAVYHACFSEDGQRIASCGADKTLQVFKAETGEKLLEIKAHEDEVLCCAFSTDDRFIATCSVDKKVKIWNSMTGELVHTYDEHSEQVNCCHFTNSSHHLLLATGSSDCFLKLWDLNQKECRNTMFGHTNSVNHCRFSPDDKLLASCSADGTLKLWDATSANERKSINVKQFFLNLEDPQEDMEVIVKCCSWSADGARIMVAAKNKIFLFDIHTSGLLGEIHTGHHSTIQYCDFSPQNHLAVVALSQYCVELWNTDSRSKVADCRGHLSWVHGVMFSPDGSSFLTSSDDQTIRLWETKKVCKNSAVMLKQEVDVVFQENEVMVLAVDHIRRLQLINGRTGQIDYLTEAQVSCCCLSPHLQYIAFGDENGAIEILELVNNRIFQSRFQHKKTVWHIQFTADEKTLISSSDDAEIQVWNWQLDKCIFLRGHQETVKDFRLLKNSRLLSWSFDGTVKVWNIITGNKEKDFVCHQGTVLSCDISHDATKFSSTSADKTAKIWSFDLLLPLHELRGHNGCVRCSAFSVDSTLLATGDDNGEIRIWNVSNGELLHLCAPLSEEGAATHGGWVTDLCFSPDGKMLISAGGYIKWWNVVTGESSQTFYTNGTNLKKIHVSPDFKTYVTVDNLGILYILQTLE
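Assay system – apoptosome proteins · Medium – Hepes buffer, pH 7.5 · Also added – cytochrome c with DEVD-Rh110 · Timing – 30 min compound preincubation, 50 min activation, room temperature · Detection – Rh110 fluorescence, excitation 480 nm, emission 540 nm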
DSG3 Ab inh: inhibitors of pemphigus antibody binding to human desmoglein-3; binding (percent of control), % at 10 µM; hit rate 0.48% among 310,000; DSG3-coupled beads, scFv-anti-DSG3-GFP binding, flow cytometry; stronger effect = lower value;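 active means binding more than 3 SD below its plate's average and above zero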
MEKK2mut PB1 HTS: signal of MEK5 binding to mutant human MEKK2 PB1 domain | hit rate 0.35% among 290,000 | bead flow cytometry, Alexa488-MEK5 binding to MEKK2 mutant | percent response, % at 10 µM; in the data active means percent response above about 24%, passing the limit was not always enough
MEKK2 WT-MEK5: raises or lowers MEK5 binding to wildtype human MEKK2 PB1 domain; Q9Y2U5; bead flow cytometry, Alexa488-MEK5 binding to MEKK2 WT; actives lie on both sides; binding response (% of control), % at 10 µM; hit rate 1.1% among 290,000; AID 1531; in the data active means binding response below about 67% or above about 130%
MEKK3 PB1 HTS: raises or lowers MEK5 binding to the human MEKK3 PB1 domain. Q99759. bead-based flow cytometry, Alexa488-MEK5 binding to MEKK3; actives lie on both sides; 0 = blocked by unlabeled MEK5, 100 = vehicle. binding response (% of control), % at 10 µM. hit rate 1.4% among 290,000. AID 1529;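 active means binding response more than 3 SD above or below the average of its plate-row segment, actives on both sides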;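 further: Alexa488 bead fluorescence after subtracting the streptavidin-only scavenger bead signal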
MEKK2wt confirm: raises or lowers MEK5 binding to wildtype human MEKK2, retest. AID 1892. hit rate 2.4% among 5,900. binding response (% of control), % at 10 µM. bead flow cytometry, Alexa488-MEK5 binding to MEKK2 WT; actives lie on both sides. shares compounds with MEKK3 PB1 HTS; in the data active means binding response below about 16% or above about 210%; inactive means in between
MEKK2mut-MEK5: signal of MEK5 binding to mutant human MEKK2, retest; shares compounds with MEKK3 PB1 HTS; percent response, % at 10 µM; bead flow cytometry, Alexa488-MEK5 binding to MEKK2 mutant; hit rate 2% among 5,900; in the data active means percent response mostly above about 71%, no sharp cut-off; inactive means mostly below about 38%;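 further: higher means compound restores mutant binding toward wildtype level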
MEKK3 confirm: MEKK3-MEK5 PB1 inhibition, single concentration confirmation; shares compounds with MEKK3 PB1 HTS; bead flow cytometry, Alexa488-MEK5 binding to MEKK3; stronger effect = lower value; binding response (% of control), % at 10 µM; hit rate 1.8% among 5,900;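 active means binding response below 72% of control, or above a set upper limit, though filed actives all read lower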;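 further: 100% = DMSO only wells and 0% = binding blocked by excess unlabeled MEK5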
* hit, by the source's call; x = no result shown; + = active, no number; [ ] = dose if it differs, or a comment.

SMILES | UBC13 polyUb | Apaf-1 inh | DSG3 Ab inh | MEKK2mut PB1 HTS | MEKK2 WT-MEK5 | MEKK3 PB1 HTS | MEKK2wt confirm | MEKK2mut-MEK5 | MEKK3 confirm
O=C(OCCN=C1NS(=O)(=O)c2ccccc21)c1ccccc1 | 8 | -3 | x | 7 | 127 | 122* | 103 | 2 | 104
COc1ccc(NS(=O)(=O)c2cc(C(=O)N3CCN(C(C)=O)CC3)ccc2Cl)cc1 | 2 | -2 | 107 | -2 | 77 | 71*[inhibitor] | 102 | 4 | 104
Cc1cc(C)nc(NCc2ccc(Cl)cc2)n1 | -3 | 8 | 105 | 2 | 107 | 101 | x | x | x
COC(=O)C1(CCSC)NC(c2ccco2)C2C(=O)N(C)C(=O)C21 (stereo unspecified) | -2 | -1 | 99 | -16 | 1.0*[inhibitor] | 2.0*[inhibitor] | 107 | 1 | 106
CCOc1ccccc1OCCCC(=O)Nc1sccc1C(N)=O | 7 | 1 | 102 | 1 | 111 | 151* | 103 | 4 | 104
Cc1nn(C(C)(C)C)c(NC(=O)c2ccccc2)c1C#N | -13 | 12 | 95 | 9 | 104 | 105 | x | x | x
Nc1ncnc2c1ncn2-c1ccccc1Cl | x | x | 124 | x | x | x | x | x | x
O=C(Nc1cc(Cl)ccc1Cl)Nn1cnnc1 | 4 | -9 | 101 | 1 | 101 | 102 | x | x | x
COc1ccc(Cl)cc1NC(=O)c1sc2nc(C)nc(N3CCOCC3)c2c1C | 40 | 1 | 99 | 7 | 98 | 100 | x | x | x
CC(C)CN(C(=O)COC(=O)CSc1ccc(Br)cc1)C1CCS(=O)(=O)C1 (stereo unspecified) | -1 | 11 | 99 | x | x | x | x | x | x
COc1cc(-c2csc(CCn3nc(C)cc3C)n2)cc(OC)c1OC | 7 | -5 | 98 | + | x | 122 | 99 | -3 | 97
COc1ccc(C)cc1NC(=O)c1cc2c(s1)CCC2 | 6 | 4 | 98 | 9 | 106 | 99 | x | x | x
CSCCC(C(=O)OCC(=O)c1ccc(C)c(C)c1)N1C(=O)c2cc(Cl)c(Cl)cc2C1=O (stereo unspecified) | 1 | 6 | x | -15 | 2.0*[inhibitor] | 2.0*[inhibitor] | 90 | -4 | 97
CCc1nnc(NC(=O)Cc2c[nH]c3ccccc23)s1 | -4 | 6 | 100 | 7 | 121 | 138* | 103 | 5 | 107
Cc1c(C(=O)OCC(=O)N(C)Cc2ccc(Cl)cc2)oc2ccccc12 | 4 | 16 | x | x | x | x | x | x | x
CCC(C)(CC(=O)Nc1nccs1)c1ccccc1 (stereo unspecified) | 7 | 5 | 102 | 4 | 105 | 103 | x | x | x
COc1ccc(-c2cc3ccccc3n2CC(O)Cn2nc(C)cc2C)cc1 (stereo unspecified) | 17 | 20 | 66 | 6 | 107 | 107 | x | x | x
O=C(OCCNc1nc(-c2ccccc2)nc2ccccc12)c1ccncc1 | -13 | 19 | 102 | 7 | 133 | 146* | 93 | -9 | 88
O=C(NC(=S)Nn1cnc2c(cnn2-c2ccccc2)c1=O)c1ccc(Cl)cc1 | 0 | 8 | 83 | 5 | 107 | 94 | x | x | x
Cn1c(=N)n(CC(=O)c2ccc(Cl)c(Cl)c2)c2ccccc21 | 19 | 11 | 96 | 9 | 123 | 109 | x | x | x
Cn1c(CC(=O)Nc2ccccc2)c(Sc2ccccc2)c2ccccc21 | -21 | 6 | 96 | 2 | 121 | 139* | 108 | -6 | 104
CCCCN1C(=O)/C(=C/C=C2\Oc3ccccc3N2CC)SC1=S | x | x | 192 | -13 | 35*[inhibitor] | 69*[inhibitor] | 40 | -38 | 79
O=C(/C=C/c1ccco1)Nc1cccc2cccnc12 | -16 | 8 | 95 | 0 | 91 | 62*[inhibitor] | 96 | -4 | 100
Cc1[nH]c2ccccc2c1/C=N/NC(=S)NC(C)C | 17 | -10 | 146 | 144* | 18* | 98 | 105 | 4 | 96
CCC1(CC)C(=O)C2=C3C1[C@H](C(=O)OC)CC(C(=O)OC)C[C@H]3n1c(=O)n(-c3ccccc3)c(=O)n1[C@H]2C (stereo partly specified) | -5 | 23 | x | -4 | 86 | 80*[inhibitor] | 96 | 1 | 97
SMILES | UBC13 polyUb | Apaf-1 inh | DSG3 Ab inh | MEKK2mut PB1 HTS | MEKK2 WT-MEK5 | MEKK3 PB1 HTS | MEKK2wt confirm | MEKK2mut-MEK5 | MEKK3 confirm
COc1ccc(C(CNC(=O)c2cccc(S(=O)(=O)Nc3ccccc3OC)c2)N2CCCC2)cc1 (stereo unspecified) | 4 | 35 | 122 | x | x | x | x | x | x
COc1cccc(-c2nc(Cc3ccc(OC)c(OC)c3)no2)c1 | -2 | -1 | 100 | 1 | -6.0*[inhibitor] | 96 | 99 | -2 | 97
CC(C)(CNC(=O)c1cccc(S(=O)(=O)Nc2ccc(SC(F)F)cc2)c1)N1CCOCC1 | x | x | 114 | x | x | x | x | x | x
COC(=O)c1cccc(NC(=O)CSc2nncn2-c2ccccn2)c1 | 1 | 0 | x | 4 | 100 | 104 | x | x | x
O=C(NCCOC(=O)C1COc2ccccc2O1)C1COc2ccccc2O1 (stereo unspecified) | 3 | 1 | x | -2 | 99 | 101 | x | x | x
CSc1nc2ccccc2n1CC(=O)Nc1c(C)cccc1C | -4 | 11 | 107 | 6 | 71 | 49*[inhibitor] | 100 | -4 | 97
O=C(CCNC(=O)c1ccc(Cl)cc1)NCC(c1ccco1)N1CCCC1 (stereo unspecified) | 3 | 2 | 97 | x | x | x | x | x | x
O=C(Cn1nc(CNc2ccc(Cl)cc2)[n+]2c1CCCCC2)c1ccc(Br)cc1 | 42 | 25 | 152 | 0 | 120 | 99 | x | x | x
O=[N+]([O-])c1ccccc1Nc1cccnc1 | -31 | -7 | 98 | x | x | x | x | x | x
O=C(CC1NCCc2ccccc21)Nc1ccc(Oc2ccccc2)cc1 (stereo unspecified) | 18 | 19 | 105 | 25 | 160* | 118 | 123 | 9 | 93
CC(=O)c1ccc(OCCCC(=O)NCc2nnc3ccccn23)cc1 | 0 | -3 | 99 | x | x | x | x | x | x
CC1(C)CC(NC(=O)Cc2ccccc2[N+](=O)[O-])CC(C)(C)N1 | -4 | -8 | 108 | 1 | 108 | 142* | 102 | 7 | 100

Screens from PubChem.
